Most compounds without a hit are left out; they make up all but 3.7% or so of the library.
proCasp3 act – activators of human procaspase-3; recombinant procaspase-3 D3A, Ac-DEVD-pNA absorbance 405 nm; activation, % at 8.5 µM; actives 0.11% (n = 330,000); AID 463141;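 active = activation above the mean of all tested compounds plus 3 SD, cut at about 21% in these data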;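 note: 0% = DMSO alone and 100% = DMSO wells spiked with extra 5 µM PC-3 D3A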
Target sequence (P42574 whole entry D9A/D28A/D175A): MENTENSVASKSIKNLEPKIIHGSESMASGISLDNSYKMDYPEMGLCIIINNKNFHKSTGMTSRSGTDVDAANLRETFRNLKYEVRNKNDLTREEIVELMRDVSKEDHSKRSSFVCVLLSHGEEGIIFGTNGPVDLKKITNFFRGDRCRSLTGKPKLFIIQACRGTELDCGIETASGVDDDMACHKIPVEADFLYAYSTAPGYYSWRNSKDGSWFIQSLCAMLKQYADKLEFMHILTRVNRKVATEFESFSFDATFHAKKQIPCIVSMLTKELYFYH
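material = Procaspase-3 D3A mutant | probe or stimulus = Ac-DEVD-pNA | compound = single dose, 8.5 µM nominal compound, 0.8% DMSO | timing = 1 h preincubation, 2 h reaction | measured by = 405 nm absorbance of p-nitroaniline, reads at 0 and 120 min | benchmarks = DMSO-only low control, 5 µM PC-3 D3A high control | repeats = singlicate, each compound tested once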
GRIN3A LBD mod – modulates the human NR3A ligand-binding domain; NR3A LBD differential scanning fluorimetry, Tm shift; 0% = protein alone, 100% = glycine-bound protein; Tm shift relative to glycine control, % at 25 µM; actives 2.5% (n = 340,000); AID 1259313;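 active = melting temperature shift of at least 10% of the positive control shift, at one fixed dose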
procasp7 counter – counter-screen for procaspase-3 activators: activators of human procaspase-7; recombinant procaspase-7, Ac-DEVD-pNA absorbance 405 nm; D23A/D198A/D206A triple mutant, cannot self-cleave; scale: DMSO 0, 5 µM enzyme 100; P55210; actives 0.093% (n = 330,000); AID 463210; activation, % at 8.5 µM;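 active = percent activation above the screen-wide mean plus 3 SD, cut at about 25% in these data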
Target sequence (P55210 whole entry D23A/D198A/D206A): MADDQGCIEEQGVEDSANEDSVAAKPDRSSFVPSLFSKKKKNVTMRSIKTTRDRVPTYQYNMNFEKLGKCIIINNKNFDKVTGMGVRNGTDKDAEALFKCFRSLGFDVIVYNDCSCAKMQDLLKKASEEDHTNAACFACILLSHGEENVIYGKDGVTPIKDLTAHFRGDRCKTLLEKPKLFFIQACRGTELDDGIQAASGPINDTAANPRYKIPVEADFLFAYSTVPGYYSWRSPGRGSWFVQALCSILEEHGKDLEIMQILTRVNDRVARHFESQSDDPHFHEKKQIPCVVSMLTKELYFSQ
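Assay system – Uncleavable procaspase-7 mutant enzyme · Quantity – 2 µM procaspase-7 mutant as dispensed · Times – 1 h preincubation, 2 h reaction · Dosing – single nominal 8.5 µM compound dose, 0.8% DMSO final · Buffer or medium – Zinc-free 50 mM HEPES buffer, pH 7.4, with NaCl and Triton X-100 · Detection – Epi-absorbance of released pNA at 405 nm, two timepoints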
aDG glyco act – alpha-DG glycosylation activation. Pro5-aDG cells, alpha-DG glycosylation AlphaScreen (IIH6); 0% Pro5, 100% B10-LARGE cell signal. activation, % at 10 µM. actives 0.22% (n = 360,000). AID 624168;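 active = activation of at least 8% versus controls, or a plate z-score of at least 8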;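 note: Pro5 are CHO cells carrying HIG-tagged alpha-DG that lacks glycosylation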
MPTP inh – inhibitors of mitochondrial permeability transition pore; isolated mouse mitochondria, Ca2+ swelling absorbance, 30 min; inhibition, % at 10 µM; actives 1.4% (n = 360,000);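 active = inhibition of 50% or more, scaled per plate between neutral and stimulator controls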;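 note: 0% = DMSO wells given calcium and 100% = 1 mM EGTA wells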
Numbers without * were called inactive.

CN(c1ccc(C(=O)Nc2ccccc2C(=O)N2CCCC2)cc1)S(C)(=O)=O was read as proCasp3 act 4, GRIN3A LBD mod 15*, procasp7 counter -2, aDG glyco act -1 and MPTP inh -1.
For COCCCN1C(=O)C(CC(=O)NCCCN(C)C)CC(C(=O)N2CCOCC2)=C1C (configuration not stated) the results were aDG glyco act 0 and MPTP inh -2.
For C=CCn1c(O)c(N=Nc2ccccc2O)c2ccccc21 the results were proCasp3 act -20, GRIN3A LBD mod 15*, procasp7 counter -19, aDG glyco act 0 and MPTP inh 3.
For CCOC(=O)c1c(NC(=O)COC(=O)c2cnccn2)sc(C)c1C the results were proCasp3 act 3, GRIN3A LBD mod -1, procasp7 counter 2, aDG glyco act 0 and MPTP inh 1.
COC(=O)CNC(c1ccccc1)c1cc(Br)ccc1NS(=O)(=O)c1ccc(C)cc1 (configuration not stated) was read as proCasp3 act -5, GRIN3A LBD mod 16*, procasp7 counter 3, aDG glyco act 0 and MPTP inh 4.
CC(=O)c1ccc(NC(=O)CSc2nnc(NC(=O)C3CC3)s2)cc1 was read as proCasp3 act -1, GRIN3A LBD mod 25*, procasp7 counter 18, aDG glyco act 0 and MPTP inh 0.
Screening O=C(CCNS(=O)(=O)c1ccc(F)cc1)N1CCN(c2ncccn2)CC1 returned aDG glyco act 0 and MPTP inh -2.
Screening O=C(OC(C(=O)Nc1ccc(Cl)cc1C(F)(F)F)c1ccccc1)C1=COCCO1 (configuration not stated) returned proCasp3 act 2, GRIN3A LBD mod -2, procasp7 counter -4, aDG glyco act 0 and MPTP inh 3.
CC(=O)Nc1cc(-c2ccc(N)nc2)cn2c(-c3cccc(C(F)(F)F)c3)cnc12 was read as aDG glyco act 1 and MPTP inh -2.
For COC(=O)C[C@H]1CC[C@@H](NC(=O)c2ccncc2)[C@@H](CO)O1 the results were aDG glyco act 0 and MPTP inh -1.
c1cncc(-c2nc3cc4ccccc4cc3[nH]2)c1 was read as proCasp3 act -3, GRIN3A LBD mod 22*, procasp7 counter 1, aDG glyco act 0 and MPTP inh 2.
Screening CCOC(=O)c1c(CSc2ccccc2)n(C)c2ccc(O)c(CN3CCOCC3)c12 returned proCasp3 act -1, GRIN3A LBD mod 14*, procasp7 counter -2, aDG glyco act 0 and MPTP inh 1.
`O=C(Nc1nc(-c2cccs2)cs1)c1cccc(S(=O)(=O)N2CCCCC2)c1` gave proCasp3 act 3, GRIN3A LBD mod 10*, procasp7 counter 5, aDG glyco act 0 and MPTP inh 1.
CCCCn1c(N2CCCC2)nc2c1c(=O)[nH]c(=O)n2C was read as proCasp3 act -1, GRIN3A LBD mod -1, procasp7 counter -2, aDG glyco act 0 and MPTP inh 0.
Screening Cc1ccc(/C=N/Nc2cc(C)nc(NCc3ccccc3)n2)cc1 returned proCasp3 act -8, GRIN3A LBD mod 1, procasp7 counter -2, aDG glyco act 1 and MPTP inh 42.
Cc1ccc(CNC(=S)Nc2ccc(NS(=O)(=O)c3ccc(C)cc3)cc2)cc1 was read as GRIN3A LBD mod 23*, aDG glyco act 0 and MPTP inh 2.
Screening Cc1ccc(Nc2nc(-c3ccc(S(=O)(=O)N4CCOCC4)cc3)cs2)cc1Cl returned proCasp3 act 1, GRIN3A LBD mod 26*, procasp7 counter 2, aDG glyco act 0 and MPTP inh 23.
Screening Nc1ccccc1C#Cc1ccc2[nH]ccc2c1 returned proCasp3 act 0, GRIN3A LBD mod 19*, procasp7 counter -1, aDG glyco act 0 and MPTP inh 0.
For Cc1ccc(-c2csc(N(CCO)CCCn3c(C(F)(F)F)nc4cc(C(F)(F)F)ccc43)n2)cc1 the results were proCasp3 act -9, GRIN3A LBD mod 19*, procasp7 counter -16, aDG glyco act 0 and MPTP inh 0.
`Cc1ccc(NC(=O)Nc2cccc(C)n2)cc1` gave proCasp3 act -6, GRIN3A LBD mod 0, procasp7 counter 0, aDG glyco act 0 and MPTP inh 2.
Screening CN1C=CC(C(C(N)=O)c2ccccc2)c2ccccc21 (configuration not stated) returned aDG glyco act 0 and MPTP inh 0.
`CC1CC(=O)C(C(C2=C(O)CC(C)CC2=O)c2ccccc2)=C(O)C1` (configuration not stated) gave GRIN3A LBD mod 0, aDG glyco act 0 and MPTP inh 0.
For COc1cc(OC)c(C(=O)NNC(=O)CN(C)S(=O)(=O)c2ccc(Cl)cc2)cc1OC the results were proCasp3 act 1, GRIN3A LBD mod 35*, procasp7 counter 2, aDG glyco act 0 and MPTP inh -3.
For COc1cccc(N2CCN(c3ccc(S(=O)(=O)N4CCN(C)CC4)cc3[N+](=O)[O-])CC2)c1 the results were proCasp3 act 9, GRIN3A LBD mod 0, procasp7 counter -8, aDG glyco act 1 and MPTP inh -2.
`O=C(/C=C/c1cccc([N+](=O)[O-])c1)NCCSCc1ccccc1Cl` gave proCasp3 act 2, GRIN3A LBD mod -4, procasp7 counter -7, aDG glyco act 0 and MPTP inh 35.
COc1ccccc1Cc1c(C2CCCCC2)nc2ccc(Br)cn12 was read as aDG glyco act 0 and MPTP inh 0.
`COc1cc(OC)c(C(=O)O/N=C(\N)c2ccc(C)cc2)cc1OC` gave proCasp3 act 4, GRIN3A LBD mod 1, procasp7 counter -3, aDG glyco act 0 and MPTP inh 0.
`O=C1ON=C(c2ccccc2)/C1=C/c1ccc(O)c(O)c1` gave proCasp3 act -3, GRIN3A LBD mod 16*, procasp7 counter 15, aDG glyco act 0 and MPTP inh 6.
Screening Cc1n[nH]c(C)c1S(=O)(=O)N1CCOCC1 returned proCasp3 act 8, GRIN3A LBD mod 14*, procasp7 counter -14, aDG glyco act 0 and MPTP inh -4.
COC(=O)c1ccc(NC(=O)CSc2ccccc2)cc1 was read as proCasp3 act 5, GRIN3A LBD mod -10, procasp7 counter 2, aDG glyco act 0 and MPTP inh 4.
C/C(=N\NC(=S)NCCc1ccccc1)c1ccc(O)cc1O was read as proCasp3 act -6, GRIN3A LBD mod 17*, procasp7 counter -16, aDG glyco act 0 and MPTP inh 2.

Compound activity deposited in PubChem by several laboratories.
